Measurements as given in ChEMBL document CHEMBL1165965, “Synthesis and structure-activity relationships of 1,2,3,4-tetrahydropyrido[2,3-b]pyrazines as potent and selective inhibitors of the anaplastic lymphoma kinase” (Bioorg Med Chem, 2010).

Legend:
[1] = biological target: Ribosomal protein S6 kinase alpha-2 (Homo sapiens) (UniProt Q15349); experiment: Inhibition of RPS6KA2 C-terminal domain2 at 1 uM
[2] = biological target: Hepatocyte growth factor receptor (Homo sapiens) (UniProt P08581); experiment: Inhibition of MET at 1 uM
Hepatocyte growth factor receptor (Homo sapiens), sequence (P08581 whole entry): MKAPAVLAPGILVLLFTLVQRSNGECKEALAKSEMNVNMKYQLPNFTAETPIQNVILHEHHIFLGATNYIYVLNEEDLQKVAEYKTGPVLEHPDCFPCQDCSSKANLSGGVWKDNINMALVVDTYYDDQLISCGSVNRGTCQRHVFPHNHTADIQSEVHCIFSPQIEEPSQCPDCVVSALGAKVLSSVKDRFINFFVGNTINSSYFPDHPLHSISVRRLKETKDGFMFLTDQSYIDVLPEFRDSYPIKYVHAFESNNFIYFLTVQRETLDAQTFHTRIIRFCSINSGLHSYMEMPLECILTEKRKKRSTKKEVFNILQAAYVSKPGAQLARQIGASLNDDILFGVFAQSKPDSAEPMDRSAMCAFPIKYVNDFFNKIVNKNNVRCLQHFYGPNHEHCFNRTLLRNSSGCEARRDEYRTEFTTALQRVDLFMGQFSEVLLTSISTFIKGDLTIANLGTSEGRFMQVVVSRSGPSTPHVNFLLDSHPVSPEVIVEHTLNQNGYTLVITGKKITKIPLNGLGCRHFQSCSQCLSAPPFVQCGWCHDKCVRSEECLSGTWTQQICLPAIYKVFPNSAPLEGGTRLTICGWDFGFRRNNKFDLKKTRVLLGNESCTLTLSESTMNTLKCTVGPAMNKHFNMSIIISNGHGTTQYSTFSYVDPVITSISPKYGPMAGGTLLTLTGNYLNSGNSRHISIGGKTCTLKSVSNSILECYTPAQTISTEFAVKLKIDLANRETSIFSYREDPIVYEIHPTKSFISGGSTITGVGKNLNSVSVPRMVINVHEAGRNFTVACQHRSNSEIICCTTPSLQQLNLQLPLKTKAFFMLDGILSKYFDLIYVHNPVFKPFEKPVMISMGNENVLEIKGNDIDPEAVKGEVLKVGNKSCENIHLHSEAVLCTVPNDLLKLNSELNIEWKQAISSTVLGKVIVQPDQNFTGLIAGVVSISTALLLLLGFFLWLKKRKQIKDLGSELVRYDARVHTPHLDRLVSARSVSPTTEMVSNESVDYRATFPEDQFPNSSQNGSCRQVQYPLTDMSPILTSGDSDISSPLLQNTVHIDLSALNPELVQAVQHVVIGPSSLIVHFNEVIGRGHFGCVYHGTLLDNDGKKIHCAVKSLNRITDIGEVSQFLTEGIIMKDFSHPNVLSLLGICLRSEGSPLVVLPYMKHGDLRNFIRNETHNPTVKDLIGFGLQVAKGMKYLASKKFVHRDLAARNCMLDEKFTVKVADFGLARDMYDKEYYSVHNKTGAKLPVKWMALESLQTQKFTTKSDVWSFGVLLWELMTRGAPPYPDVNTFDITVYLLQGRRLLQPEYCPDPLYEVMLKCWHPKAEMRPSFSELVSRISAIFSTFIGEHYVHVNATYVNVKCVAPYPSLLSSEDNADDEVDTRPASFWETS
Procedure, shortened: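 Single-concentration screen on the Ambit KINOMEscan platform, run against a panel of 250–400 kinases. Per-kinase inhibition was also summarized as S(90), the fraction of kinases inhibited by more than 90%.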

[3] = biological target: SRSF protein kinase 1 (Homo sapiens) (UniProt Q96SB4); experiment: Inhibition of SRPK1 at 1 uM
SRSF protein kinase 1 (Homo sapiens), sequence (Q96SB4 whole entry): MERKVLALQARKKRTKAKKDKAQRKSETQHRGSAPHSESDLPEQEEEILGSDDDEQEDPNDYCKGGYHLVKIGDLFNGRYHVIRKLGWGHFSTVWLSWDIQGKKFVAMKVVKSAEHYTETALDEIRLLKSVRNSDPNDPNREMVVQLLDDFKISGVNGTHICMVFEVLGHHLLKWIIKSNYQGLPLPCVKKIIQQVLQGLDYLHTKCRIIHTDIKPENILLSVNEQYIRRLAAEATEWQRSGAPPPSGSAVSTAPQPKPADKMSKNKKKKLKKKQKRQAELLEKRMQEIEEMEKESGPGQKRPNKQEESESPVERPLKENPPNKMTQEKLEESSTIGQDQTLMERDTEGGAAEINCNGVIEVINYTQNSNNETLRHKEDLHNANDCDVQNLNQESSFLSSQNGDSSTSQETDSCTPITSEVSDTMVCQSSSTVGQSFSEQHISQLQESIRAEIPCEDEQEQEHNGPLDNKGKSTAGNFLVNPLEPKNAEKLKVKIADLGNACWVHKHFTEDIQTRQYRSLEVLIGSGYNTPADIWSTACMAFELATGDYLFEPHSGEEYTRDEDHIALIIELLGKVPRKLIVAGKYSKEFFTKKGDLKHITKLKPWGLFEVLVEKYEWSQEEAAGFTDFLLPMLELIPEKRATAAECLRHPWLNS

[4] = biological target: Calcium/calmodulin-dependent protein kinase kinase 1 (Homo sapiens) (UniProt Q8N5S9); experiment: Inhibition of CAMKK1 at 1 uM
Calcium/calmodulin-dependent protein kinase kinase 1 (Homo sapiens), sequence (Q8N5S9 whole entry, looked up): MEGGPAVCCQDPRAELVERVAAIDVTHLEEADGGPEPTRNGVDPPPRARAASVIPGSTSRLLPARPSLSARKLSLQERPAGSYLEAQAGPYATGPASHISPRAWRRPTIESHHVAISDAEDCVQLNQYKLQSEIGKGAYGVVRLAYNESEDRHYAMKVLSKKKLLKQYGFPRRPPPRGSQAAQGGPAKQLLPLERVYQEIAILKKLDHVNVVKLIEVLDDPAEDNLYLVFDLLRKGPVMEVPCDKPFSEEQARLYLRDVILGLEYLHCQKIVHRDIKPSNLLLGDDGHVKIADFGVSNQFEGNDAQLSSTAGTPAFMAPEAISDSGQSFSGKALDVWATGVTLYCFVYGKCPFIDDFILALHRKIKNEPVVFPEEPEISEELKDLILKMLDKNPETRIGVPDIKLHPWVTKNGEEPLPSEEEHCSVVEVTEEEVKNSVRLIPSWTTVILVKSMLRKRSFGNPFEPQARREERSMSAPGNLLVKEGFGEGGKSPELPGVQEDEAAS
Procedure, shortened: (§1)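 Ambit KINOMEscan screen at a single concentration across a 250–400 kinase panel, recorded as percent inhibition. Selectivity was expressed as S(90), the fraction of kinases inhibited >90%.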

[5] = biological target: Macrophage-stimulating protein receptor (Homo sapiens) (UniProt Q04912); experiment: Inhibition of MST1R at 1 uM
Macrophage-stimulating protein receptor (Homo sapiens), sequence (Q04912 25-304 limits assumed): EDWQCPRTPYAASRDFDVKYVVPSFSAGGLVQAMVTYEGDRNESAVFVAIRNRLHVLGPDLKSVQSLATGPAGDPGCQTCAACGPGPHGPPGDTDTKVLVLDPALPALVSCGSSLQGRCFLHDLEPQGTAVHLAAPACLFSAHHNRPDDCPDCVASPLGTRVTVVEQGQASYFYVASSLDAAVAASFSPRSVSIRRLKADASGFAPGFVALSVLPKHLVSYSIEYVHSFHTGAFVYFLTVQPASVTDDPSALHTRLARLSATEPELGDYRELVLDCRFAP
Macrophage-stimulating protein receptor (Homo sapiens), sequence (Q04912 310-1400 limits assumed): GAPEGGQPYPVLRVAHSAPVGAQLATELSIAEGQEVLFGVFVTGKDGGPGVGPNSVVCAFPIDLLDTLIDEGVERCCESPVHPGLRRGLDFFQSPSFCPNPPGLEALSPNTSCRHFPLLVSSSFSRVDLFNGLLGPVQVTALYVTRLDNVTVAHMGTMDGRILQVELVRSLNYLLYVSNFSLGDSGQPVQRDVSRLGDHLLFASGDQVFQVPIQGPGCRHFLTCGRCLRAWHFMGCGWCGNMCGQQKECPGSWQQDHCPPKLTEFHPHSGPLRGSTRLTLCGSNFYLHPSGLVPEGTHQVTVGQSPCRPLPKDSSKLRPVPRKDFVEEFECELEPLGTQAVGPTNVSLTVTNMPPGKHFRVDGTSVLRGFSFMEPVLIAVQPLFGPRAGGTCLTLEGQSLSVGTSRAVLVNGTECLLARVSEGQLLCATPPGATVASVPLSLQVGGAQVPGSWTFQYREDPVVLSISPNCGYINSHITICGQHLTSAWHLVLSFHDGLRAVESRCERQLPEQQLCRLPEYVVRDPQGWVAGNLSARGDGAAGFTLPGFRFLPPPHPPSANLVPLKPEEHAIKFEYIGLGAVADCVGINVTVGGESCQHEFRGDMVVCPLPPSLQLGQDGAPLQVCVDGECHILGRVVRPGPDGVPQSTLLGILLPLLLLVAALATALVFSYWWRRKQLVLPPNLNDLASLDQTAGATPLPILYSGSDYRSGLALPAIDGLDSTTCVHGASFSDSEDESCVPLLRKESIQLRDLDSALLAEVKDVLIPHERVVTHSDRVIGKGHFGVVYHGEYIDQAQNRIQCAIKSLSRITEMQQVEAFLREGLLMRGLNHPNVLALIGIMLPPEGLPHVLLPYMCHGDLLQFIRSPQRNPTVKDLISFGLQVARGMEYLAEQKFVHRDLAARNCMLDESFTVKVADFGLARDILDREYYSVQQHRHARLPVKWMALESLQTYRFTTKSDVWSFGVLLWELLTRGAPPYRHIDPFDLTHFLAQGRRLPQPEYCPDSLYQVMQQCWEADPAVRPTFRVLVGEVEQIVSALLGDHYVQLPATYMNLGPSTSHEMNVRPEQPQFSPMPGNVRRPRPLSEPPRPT

[6] = biological target: T1, Ephrin type-A receptor 3 (Homo sapiens) (UniProt P29320); experiment: Inhibition of EPHA3 at 1 uM
T1 sequence (whole entry): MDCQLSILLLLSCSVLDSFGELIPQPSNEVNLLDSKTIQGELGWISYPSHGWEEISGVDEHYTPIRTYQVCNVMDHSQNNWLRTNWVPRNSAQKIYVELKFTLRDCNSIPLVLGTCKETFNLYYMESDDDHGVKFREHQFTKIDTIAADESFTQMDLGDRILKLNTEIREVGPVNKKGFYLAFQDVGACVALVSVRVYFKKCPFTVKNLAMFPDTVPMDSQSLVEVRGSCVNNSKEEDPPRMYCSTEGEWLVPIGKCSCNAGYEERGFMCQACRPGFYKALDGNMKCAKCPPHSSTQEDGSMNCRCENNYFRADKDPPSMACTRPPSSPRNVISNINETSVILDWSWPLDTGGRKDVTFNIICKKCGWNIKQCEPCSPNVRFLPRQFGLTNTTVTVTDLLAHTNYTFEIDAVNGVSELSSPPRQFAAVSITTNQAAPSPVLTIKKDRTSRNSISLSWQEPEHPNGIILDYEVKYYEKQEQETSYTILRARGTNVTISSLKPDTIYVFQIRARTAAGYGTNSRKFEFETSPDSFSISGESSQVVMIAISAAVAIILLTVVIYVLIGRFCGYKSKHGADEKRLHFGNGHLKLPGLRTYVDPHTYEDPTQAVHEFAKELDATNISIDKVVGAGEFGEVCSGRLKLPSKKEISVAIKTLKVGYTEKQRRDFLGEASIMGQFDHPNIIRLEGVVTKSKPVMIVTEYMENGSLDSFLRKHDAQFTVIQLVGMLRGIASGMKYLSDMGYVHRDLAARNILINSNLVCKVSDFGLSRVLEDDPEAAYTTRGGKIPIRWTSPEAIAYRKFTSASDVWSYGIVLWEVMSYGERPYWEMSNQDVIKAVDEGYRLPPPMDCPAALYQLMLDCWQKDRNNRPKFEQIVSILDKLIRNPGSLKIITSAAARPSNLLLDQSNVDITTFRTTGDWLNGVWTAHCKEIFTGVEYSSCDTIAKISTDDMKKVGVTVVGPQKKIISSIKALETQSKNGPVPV
Procedure, shortened: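 Single-concentration screen using Ambit Bioscience KINOMEscan technology across a panel of 250–400 kinases. Per-kinase inhibition from this screen was summarized as S(90), the fraction of kinases inhibited by more than 90%.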

[7] = biological target: T2, Serine/threonine-protein kinase BRSK2 (Homo sapiens) (UniProt Q8IWQ3); experiment: Inhibition of BRSK2 at 1 uM; procedure, shortened: as §1
T2 sequence (whole entry): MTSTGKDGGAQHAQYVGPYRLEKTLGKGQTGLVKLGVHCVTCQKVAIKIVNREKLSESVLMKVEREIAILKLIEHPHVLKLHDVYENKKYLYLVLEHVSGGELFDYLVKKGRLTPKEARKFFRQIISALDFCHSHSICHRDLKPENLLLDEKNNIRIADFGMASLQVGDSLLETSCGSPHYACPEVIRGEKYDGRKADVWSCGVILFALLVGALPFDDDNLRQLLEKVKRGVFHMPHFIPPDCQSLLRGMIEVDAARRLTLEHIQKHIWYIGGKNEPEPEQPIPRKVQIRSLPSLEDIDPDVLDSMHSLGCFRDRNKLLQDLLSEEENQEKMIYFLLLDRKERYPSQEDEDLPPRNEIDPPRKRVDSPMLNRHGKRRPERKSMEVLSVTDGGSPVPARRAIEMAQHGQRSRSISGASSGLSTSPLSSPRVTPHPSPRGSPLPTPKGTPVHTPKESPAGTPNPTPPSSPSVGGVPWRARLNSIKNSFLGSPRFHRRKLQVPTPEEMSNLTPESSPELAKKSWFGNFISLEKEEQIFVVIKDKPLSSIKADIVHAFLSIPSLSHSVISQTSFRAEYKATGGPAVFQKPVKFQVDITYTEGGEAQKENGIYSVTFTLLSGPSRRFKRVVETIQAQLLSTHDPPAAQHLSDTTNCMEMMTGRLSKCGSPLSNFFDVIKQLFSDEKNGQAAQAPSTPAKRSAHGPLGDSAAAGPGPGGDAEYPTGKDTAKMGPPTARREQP

Ribosomal protein S6 kinase alpha-2 (Homo sapiens), sequence (Q15349 whole entry, the tested form may be a part): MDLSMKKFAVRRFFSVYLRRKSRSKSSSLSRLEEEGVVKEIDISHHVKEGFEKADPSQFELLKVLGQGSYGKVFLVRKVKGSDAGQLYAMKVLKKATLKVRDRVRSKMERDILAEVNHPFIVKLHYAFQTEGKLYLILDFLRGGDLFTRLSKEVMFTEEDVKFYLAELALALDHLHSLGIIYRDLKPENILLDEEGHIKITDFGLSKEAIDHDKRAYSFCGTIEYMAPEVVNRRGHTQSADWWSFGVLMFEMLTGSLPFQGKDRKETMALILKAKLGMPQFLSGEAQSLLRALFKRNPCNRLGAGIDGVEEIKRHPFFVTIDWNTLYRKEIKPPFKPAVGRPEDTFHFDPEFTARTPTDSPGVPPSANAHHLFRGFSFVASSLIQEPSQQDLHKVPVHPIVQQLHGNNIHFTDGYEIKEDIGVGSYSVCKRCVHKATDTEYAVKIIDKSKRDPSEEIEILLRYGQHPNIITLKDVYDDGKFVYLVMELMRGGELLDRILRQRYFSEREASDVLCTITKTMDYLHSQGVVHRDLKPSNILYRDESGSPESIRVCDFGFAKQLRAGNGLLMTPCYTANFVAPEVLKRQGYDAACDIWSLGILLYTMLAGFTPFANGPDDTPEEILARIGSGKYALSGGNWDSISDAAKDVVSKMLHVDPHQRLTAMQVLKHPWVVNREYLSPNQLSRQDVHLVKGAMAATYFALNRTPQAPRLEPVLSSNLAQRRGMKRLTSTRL

Row | inhibition [1] [%] | inhibition [2] [%] | inhibition [3] [%] | inhibition [4] [%] | inhibition [5] [%] | inhibition [6] [%] | inhibition [7] [%] | Compound
1 | < 50 | 67 | < 50 | < 50 | < 50 | < 50 | < 50 | CN1CCN(c2ccc(-c3cnc4c(c3)N(Cc3cc(Cl)ccc3Cl)CCN4)cn2)CC1
2 | < 50 | 82 | < 50 | < 50 | < 50 | < 50 | < 50 | CN1CCN(c2ccc(-c3cnc4c(c3)N(Cc3cc(Cl)ccc3C(F)(F)F)CCN4)cn2)CC1
3 | < 50 | 76.6 | < 50 | < 50 |  | < 50 | < 50 | COC1CCN(C(=O)c2ccc(-c3cnc4c(c3)N(Cc3cc(Cl)ccc3C(F)(F)F)CCN4)cc2)CC1
4 | < 50 | 66 | < 50 | < 50 |  | < 50 | < 50 | O=C(c1ccc(-c2cnc3c(c2)N(Cc2cc(Cl)ccc2C(F)(F)F)CCN3)cc1)N1CCCCC1
5 | < 50 | 94 | < 50 | < 50 | < 50 | < 50 | < 50 | FC(F)(F)c1ccc(Cl)cc1CN1CCNc2ncc(-c3ccnc(N4CCNCC4)c3)cc21
6 | < 50 | 86 | < 50 | < 50 | < 50 | < 50 | < 50 | CC(=O)N1CCN(c2cc(-c3cnc4c(c3)N(Cc3cc(Cl)ccc3C(F)(F)F)CCN4)ccn2)CC1
7 | < 50 | < 50 | < 50 | < 50 |  | < 50 | < 50 | O=C(O)c1ccc(-c2cnc3c(c2)N(Cc2cc(Cl)ccc2C(F)(F)F)CCN3)cc1
8 | < 50 | 90.3 | < 50 | < 50 |  | < 50 | 63.8 | O=C(c1ccc(-c2cnc3c(c2)N(Cc2cc(Cl)ccc2C(F)(F)F)CCN3)cc1)N1CCC(N2CCCC2)CC1
9 | < 50 | 94 | < 50 | < 50 | < 50 | < 50 | < 50 | CN1CCN(c2ccc(-c3cnc4c(c3)N(Cc3c(F)ccc(F)c3Cl)CCN4)cn2)CC1
10 | < 50 | < 50 | < 50 | < 50 | < 50 | < 50 | < 50 | CN1CCN(c2ccc(-c3cnc4c(c3)N(Cc3cc(F)ccc3F)CCN4)cn2)CC1
